Measurements reported in ChEMBL document CHEMBL4138298, “Synthesis of Novel Tetrahydroisoquinoline CXCR4 Antagonists with Rigidified Side-Chains” (ACS Med Chem Lett, 2018).
The source made the active and inactive calls. No cut-off for these calls is given here.

Columns and labels:
[1] = molecular target: T1, Muscarinic acetylcholine receptor M3 (Homo sapiens, UniProt P20309); test: Antagonist activity at mAChR M3 in human CCRF-CEM cells assessed as inhibition of acetylcholine-mediated calcium flux incubated for 25 mins followed by acetylcholine stimulation measured for 90 secs; type: functional, cell-based
Target sequence in this assay (P20309 whole entry): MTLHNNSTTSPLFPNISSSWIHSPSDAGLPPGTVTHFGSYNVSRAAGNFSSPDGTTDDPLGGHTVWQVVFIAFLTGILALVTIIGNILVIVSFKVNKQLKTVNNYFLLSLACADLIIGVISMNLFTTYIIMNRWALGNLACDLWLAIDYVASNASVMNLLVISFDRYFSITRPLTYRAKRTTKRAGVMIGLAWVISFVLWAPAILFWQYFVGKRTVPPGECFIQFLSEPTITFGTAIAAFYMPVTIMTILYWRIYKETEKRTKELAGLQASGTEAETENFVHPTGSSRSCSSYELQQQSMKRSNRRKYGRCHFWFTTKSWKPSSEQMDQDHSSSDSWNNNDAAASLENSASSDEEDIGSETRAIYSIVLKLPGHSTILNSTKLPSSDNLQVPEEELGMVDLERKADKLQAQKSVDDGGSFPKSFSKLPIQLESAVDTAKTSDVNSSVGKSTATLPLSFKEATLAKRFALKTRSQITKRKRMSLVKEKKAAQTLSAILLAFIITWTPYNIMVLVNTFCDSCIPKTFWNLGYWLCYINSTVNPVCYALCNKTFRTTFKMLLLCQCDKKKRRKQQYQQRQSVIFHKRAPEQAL

[2] = Metabolic stability in rat liver microsomes assessed as parent compound remaining; type: ADME, microsome
Cytochrome P450 2D6 = Cytochrome P450 2D6 (Homo sapiens, UniProt P10635); test: Inhibition of recombinant human CYP2D6 expressed in insect microsomes using AMMC as substrate preincubated for 30 mins followed by NADPH addition measured after 45 mins by fluorescence assay; type: ADME
Cytochrome P450 2D6, sequence (P10635 whole entry): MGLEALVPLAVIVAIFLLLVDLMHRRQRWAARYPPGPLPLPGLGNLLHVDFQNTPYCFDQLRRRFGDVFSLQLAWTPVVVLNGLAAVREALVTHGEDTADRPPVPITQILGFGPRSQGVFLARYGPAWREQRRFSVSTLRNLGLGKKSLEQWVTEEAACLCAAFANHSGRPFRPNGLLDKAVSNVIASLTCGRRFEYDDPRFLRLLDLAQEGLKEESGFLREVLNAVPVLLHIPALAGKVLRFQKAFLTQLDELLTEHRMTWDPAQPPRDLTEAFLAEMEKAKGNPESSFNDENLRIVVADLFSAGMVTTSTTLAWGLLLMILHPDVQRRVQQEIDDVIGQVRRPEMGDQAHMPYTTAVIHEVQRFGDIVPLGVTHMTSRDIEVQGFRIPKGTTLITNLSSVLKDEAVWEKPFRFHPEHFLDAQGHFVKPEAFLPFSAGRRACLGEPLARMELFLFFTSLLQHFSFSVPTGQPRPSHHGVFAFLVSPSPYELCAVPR

[3] = molecular target: T2, C-X-C chemokine receptor type 4 (Homo sapiens, UniProt P61073); test: Agonist activity at CXCR4 in human CCRF-CEM cells assessed as increase in calcium flux incubated for 90 secs; type: functional, cell-based
T2 sequence (P61073 whole entry): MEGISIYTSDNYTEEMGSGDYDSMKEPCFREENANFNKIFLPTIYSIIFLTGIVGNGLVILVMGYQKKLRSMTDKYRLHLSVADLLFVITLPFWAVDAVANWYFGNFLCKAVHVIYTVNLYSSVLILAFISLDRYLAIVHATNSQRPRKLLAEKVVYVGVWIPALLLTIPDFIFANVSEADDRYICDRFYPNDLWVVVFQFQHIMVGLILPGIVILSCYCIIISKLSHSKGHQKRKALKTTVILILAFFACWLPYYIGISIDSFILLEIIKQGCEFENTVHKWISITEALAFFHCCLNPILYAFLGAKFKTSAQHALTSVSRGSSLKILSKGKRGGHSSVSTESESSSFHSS

[4] = Permeability of the compound in pH 7.4 buffer after 4 hrs by PAMPA; type: ADME; conditions: read-out: permeability
Outline: (§1)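 Parallel artificial membrane permeability assay (PAMPA) for passive transcellular permeability, run at pH 7.4 and at pH 5.5, with permeability reported in nm/s.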

[5] = Metabolic stability in human liver microsomes assessed as parent compound remaining; type: ADME, microsome
[6] = Metabolic stability in mouse liver microsomes assessed as parent compound remaining; type: ADME, microsome
[7] = molecular target: T1, Muscarinic acetylcholine receptor M3; test: Agonist activity at mAChR M3 in human CCRF-CEM cells assessed as increase in calcium flux incubated for 90 secs; type: functional, cell-based
Target sequence in this assay (P20309 whole entry, looked up): as the sequence (P20309 whole entry) above

Cytochrome P450 2C8 = molecular target: T3, Cytochrome P450 2C8 (Homo sapiens, UniProt P10632); test: Inhibition of CYP2C8 (unknown origin); type: ADME
T3 sequence (P10632 whole entry): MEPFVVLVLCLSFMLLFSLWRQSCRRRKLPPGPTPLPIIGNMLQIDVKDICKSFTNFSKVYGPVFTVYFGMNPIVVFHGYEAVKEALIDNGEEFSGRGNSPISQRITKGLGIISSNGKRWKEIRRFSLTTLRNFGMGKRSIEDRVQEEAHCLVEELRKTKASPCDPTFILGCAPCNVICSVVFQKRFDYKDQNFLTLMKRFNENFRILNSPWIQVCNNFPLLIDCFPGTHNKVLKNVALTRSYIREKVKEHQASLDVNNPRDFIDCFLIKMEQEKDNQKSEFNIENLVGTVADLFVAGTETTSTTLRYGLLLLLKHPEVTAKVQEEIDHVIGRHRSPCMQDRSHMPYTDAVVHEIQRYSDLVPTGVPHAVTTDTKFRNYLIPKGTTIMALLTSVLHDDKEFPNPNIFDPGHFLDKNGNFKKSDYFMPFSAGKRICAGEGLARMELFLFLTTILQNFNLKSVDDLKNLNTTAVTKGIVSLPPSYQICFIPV

Cytochrome P450 2C19 = Cytochrome P450 2C19 (Homo sapiens, UniProt P33261); test: Inhibition of CYP2C19 (unknown origin); type: ADME
Cytochrome P450 2C19, sequence (P33261 whole entry): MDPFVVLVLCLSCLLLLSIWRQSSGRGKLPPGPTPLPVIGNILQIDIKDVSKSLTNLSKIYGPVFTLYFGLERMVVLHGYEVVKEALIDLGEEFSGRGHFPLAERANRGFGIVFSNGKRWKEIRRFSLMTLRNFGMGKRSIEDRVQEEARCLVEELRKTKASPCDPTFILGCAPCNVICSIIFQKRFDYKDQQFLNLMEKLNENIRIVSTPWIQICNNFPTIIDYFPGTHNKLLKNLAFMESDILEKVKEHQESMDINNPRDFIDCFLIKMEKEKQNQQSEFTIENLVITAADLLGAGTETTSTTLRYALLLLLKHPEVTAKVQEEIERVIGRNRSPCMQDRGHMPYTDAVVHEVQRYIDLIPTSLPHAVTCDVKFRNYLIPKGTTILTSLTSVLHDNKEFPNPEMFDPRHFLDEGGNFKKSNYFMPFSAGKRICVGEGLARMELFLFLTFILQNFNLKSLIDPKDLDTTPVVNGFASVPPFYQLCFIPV

Cytochrome P450 3A4 = Cytochrome P450 3A4 (Homo sapiens, UniProt P08684); test: Inhibition of CYP3A4 (unknown origin) using BFC as substrate; type: ADME
Cytochrome P450 3A4, sequence (P08684 whole entry): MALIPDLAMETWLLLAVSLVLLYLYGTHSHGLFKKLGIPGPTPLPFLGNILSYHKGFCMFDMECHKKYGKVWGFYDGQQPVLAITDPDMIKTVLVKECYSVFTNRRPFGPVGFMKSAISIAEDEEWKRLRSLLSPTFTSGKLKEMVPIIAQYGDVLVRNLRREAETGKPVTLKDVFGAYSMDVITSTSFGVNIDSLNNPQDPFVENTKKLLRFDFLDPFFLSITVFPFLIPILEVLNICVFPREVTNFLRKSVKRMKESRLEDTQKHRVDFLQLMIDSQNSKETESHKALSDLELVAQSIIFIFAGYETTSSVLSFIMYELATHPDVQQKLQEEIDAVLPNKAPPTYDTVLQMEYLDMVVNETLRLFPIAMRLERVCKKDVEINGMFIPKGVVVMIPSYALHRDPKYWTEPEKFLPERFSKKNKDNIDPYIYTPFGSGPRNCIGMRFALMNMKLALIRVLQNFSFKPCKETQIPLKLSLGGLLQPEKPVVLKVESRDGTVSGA

[8] = molecular target: T2, C-X-C chemokine receptor type 4; test: Antagonist activity at CXCR4 in human CCRF-CEM cells assessed as inhibition of CXCL12-mediated calcium flux incubated for 25 mins followed by CXCL12 stimulation measured for 90 secs; type: functional, cell-based
[9] = Permeability of the compound in pH 5.5 buffer after 4 hrs by PAMPA; type: ADME; conditions: for permeability: pampa, pH 5.5, 4 h, 4 h; for Papp at 4 h: PAMPA, pH 5.5, read-out: permeability; outline: as §1
[10] = molecular target: T1, Muscarinic acetylcholine receptor M3; test: Antagonist activity at mAChR M3 in human CCRF-CEM cells assessed as inhibition of acetylcholine-mediated calcium flux incubated for 25 mins followed by acetylcholine stimulation measured for 90 secs relative to control; type: functional, cell-based; note: test concentration or dose not given here
Target sequence in this assay (P20309 whole entry, looked up): as the sequence (P20309 whole entry) above

| Compound | IC50 [1] [µM] | Stability [2] [%] | IC50 (Cytochrome P450 2D6) [µM] | Activity [3] | Papp at 4 h [4] [nm/s] | Stability [5] [%] | Stability [6] [%] | Activity [7] | IC50 (Cytochrome P450 2C8) [µM] | IC50 (Cytochrome P450 2C19) [µM] | IC50 (Cytochrome P450 3A4) [µM] | IC50 [8] [µM] | permeability [9] [nm/s] | inhibition [10] [%] | Papp at 4 h [9] [nm/s] |
| --- | --- | --- | --- | --- | --- | --- | --- | --- | --- | --- | --- | --- | --- | --- | --- |
| FC1(F)CCC(NC/C=C\CN(C[C@H]2Cc3ccccc3CN2)[C@H]2CCCc3cccnc32)CC1 | 11 | 1 | 0.54 | Active | 13 | 44 | 3 | Active | – | – | – | – | – | – | – |
| NC[C@H]1CC[C@H](CN(C[C@H]2Cc3ccccc3CN2)[C@H]2CCCc3cccnc32)CC1 | 10 | 86 | 12 | – | – | 63 | 92 | – | 4.1 | 9.1 | – | – | – | – | – |
| C/C(CN)=C(/F)CN(C[C@H]1Cc2ccccc2CN1)[C@H]1CCCc2cccnc21 | 8.8 | 72 | 0.14 | – | 220 | 97 | 61 | – | – | 19 | 2.4 | 0.044 | – | – | – |
| NCC1CC1CN(C[C@H]1Cc2ccccc2CN1)[C@H]1CCCc2cccnc21 (single isomer, unassigned; diastereomer 2) | 13 | – | 0.27 | – | – | – | 4 | – | – | – | – | 0.013 | 88 | – | – |
| NCC1CC1CN(C[C@H]1Cc2ccccc2CN1)[C@H]1CCCc2cccnc21 (single isomer, unassigned; diastereomer 1) [listing 1 of 2 here] | – | – | – | – | – | – | – | – | – | – | – | – | – | 51 | – |
| C/C(CN(C[C@H]1Cc2ccccc2CN1)[C@H]1CCCc2cccnc21)=C(\F)CN | 9.6 | 6 | 0.19 | – | 550 | 51 | 1 | – | – | – | 13 | – | – | – | 280 |
| C/C(CN)=C(\F)CN(C[C@H]1Cc2ccccc2CN1)[C@H]1CCCc2cccnc21 | 0.77 | 2 | 0.059 | – | 490 | 100 | 2 | – | – | – | 15 | 0.028 | – | – | 50 |
| C/C(CN(C[C@H]1Cc2ccccc2CN1)[C@H]1CCCc2cccnc21)=C(/F)CN | > 17 | 61 | 0.11 | – | 700 | 35 | 15 | – | 18 | – | 1.8 | 1.8 | – | – | – |
| NCC1CC1CN(C[C@H]1Cc2ccccc2CN1)[C@H]1CCCc2cccnc21 (single isomer, unassigned; diastereomer 1) [listing 2 of 2 here] | > 33 | 1 | 0.54 | – | 130 | 100 | 1 | – | – | – | – | 0.0064 | 8 | – | – |
